Data reported in ChEMBL document CHEMBL4152200, “Targeting the entrance channel of NNIBP: Discovery of diarylnicotinamide 1,4-disubstituted 1,2,3-triazoles as novel HIV-1 NNRTIs with high potency against wild-type and E138K mutant virus” (Eur J Med Chem, 2018).

Legend:
[1] = system: Human immunodeficiency virus 1; assay: Antiviral activity against wild-type HIV-1 3B infected in human MT4 cells assessed as inhibition of viral replication after 5 days by MTT assay; type: functional, organism-based; conditions: Human immunodeficiency virus 1, 3B, MT4, 120 h
[2] = system: Human immunodeficiency virus 1; assay: Antiviral activity against HIV-1 RES056 harboring reverse transcriptase K103N/Y181C double mutant infected in human MT4 cells assessed as inhibition of viral replication after 5 days by MTT assay; type: functional, organism-based; conditions: Human immunodeficiency virus 1, RES056, MT4, 120 h
[3] = system: MT4; assay: Cytotoxicity against human MT4 cells assessed as decrease in cell viability after 5 days by MTT assay; type: cell-based; conditions: mt4, 120 h
How it was run: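 Mock-infected MT-4 cells, exponentially growing, seeded with compound in culture medium without virus; run in parallel with the antiviral assay. Viability read spectrophotometrically by MTT reduction five days later.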

[4] = Selectivity index, ratio of CC50 for human MT4 cells to EC50 for wild-type HIV1 3B; type: toxicity; conditions: read-out: Ratio CC50/EC50
How it was run: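 Wild-type HIV-1 IIIB at 100–300 CCID50 added to MT-4 cells with compound, with mock-infected wells in parallel. MTT viability was read at day 5. […] SI = CC50/EC50.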

[5] = Selectivity index, ratio of CC50 for human MT4 cells to EC50 for HIV-1 RES056 harboring reverse transcriptase K103N/Y181C double mutant infected in human MT4 cells; type: toxicity, cell-based; conditions: read-out: Ratio CC50/EC50
How it was run: (§1)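 SI is CC₅₀ divided by EC₅₀, both by MTT after 5 days in MT-4 cells. CC₅₀ comes from mock-infected cultures run in parallel and is the concentration reducing their viability by 50%. EC₅₀ comes from cultures infected with the given mutant strain at 100–300 CCID₅₀.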

[6] = system: Human immunodeficiency virus 1; assay: Antiviral activity against HIV1 harboring reverse transcriptase L100I mutant infected in human MT4 cells assessed as inhibition of viral replication after 5 days by MTT assay; type: functional, organism-based; conditions: Human immunodeficiency virus 1, MT4, 120 h
[7] = system: Human immunodeficiency virus 1; assay: Antiviral activity against HIV1 harboring reverse transcriptase K103N mutant infected in human MT4 cells assessed as inhibition of viral replication after 5 days by MTT assay; type: functional, organism-based; conditions: Human immunodeficiency virus 1, MT4, 120 h
[8] = system: Human immunodeficiency virus 1; assay: Antiviral activity against HIV1 harboring reverse transcriptase E138K mutant infected in human MT4 cells assessed as inhibition of viral replication after 5 days by MTT assay; type: functional, organism-based; conditions: Human immunodeficiency virus 1, MT4, 120 h
[9] = system: Human immunodeficiency virus 1; assay: Antiviral activity against HIV1 harboring reverse transcriptase Y181C mutant infected in human MT4 cells assessed as inhibition of viral replication after 5 days by MTT assay; type: functional, organism-based; conditions: Human immunodeficiency virus 1, MT4, 120 h
[10] = system: Human immunodeficiency virus 1; assay: Antiviral activity against HIV1 harboring reverse transcriptase Y188L mutant infected in human MT4 cells assessed as inhibition of viral replication after 5 days by MTT assay; type: functional, organism-based; conditions: Human immunodeficiency virus 1, MT4, 120 h
How it was run: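 MT-4 cells in exponential growth, resuspended into wells holding HIV-1 stock (IIIB, RES056 K103N/Y181C, F227L/V106A, L100I, K103N, E138K, Y181C or Y188L) at 100–300 CCID₅₀, or into mock-infected wells. Viability read by MTT reduction to formazan, measured spectrophotometrically 5 days post-infection. EC₅₀ is the concentration giving 50% protection against virus-induced cytotoxicity.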

[11] = system: Human immunodeficiency virus 1; assay: Antiviral activity against HIV1 harboring reverse transcriptase F227L/V106A double mutant infected in human MT4 cells assessed as inhibition of viral replication after 5 days by MTT assay; type: functional, organism-based; conditions: Human immunodeficiency virus 1, MT4, 120 h
[12] = system: Human immunodeficiency virus 1; assay: Resistance factor, ratio of EC50 for HIV1 harboring reverse transcriptase L100I mutant to EC50 for wild-type HIV-1 3B; type: functional
How it was run: (§2)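 Resistance fold is EC₅₀ against the mutant strain divided by EC₅₀ against WT IIIB. Both EC₅₀ values come from the 5-day MTT protection assay in MT-4 cells infected with 100–300 CCID₅₀ of virus.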

[13] = system: Human immunodeficiency virus 1; assay: Resistance factor, ratio of EC50 for HIV1 harboring reverse transcriptase K103N mutant to EC50 for wild-type HIV-1 3B; type: functional; how it was run: as §2
[14] = system: Human immunodeficiency virus 1; assay: Resistance factor, ratio of EC50 for HIV1 harboring reverse transcriptase E138K mutant to EC50 for wild-type HIV-1 3B; type: functional; how it was run: as §2
[15] = system: Human immunodeficiency virus 1; assay: Resistance factor, ratio of EC50 for HIV1 harboring reverse transcriptase Y181C mutant to EC50 for wild-type HIV-1 3B; type: functional; how it was run: as §2
[16] = system: Human immunodeficiency virus 1; assay: Resistance factor, ratio of EC50 for HIV1 harboring reverse transcriptase Y188L mutant to EC50 for wild-type HIV-1 3B; type: functional; how it was run: as §2
[17] = system: Human immunodeficiency virus 1; assay: Resistance factor, ratio of EC50 for HIV1 harboring reverse transcriptase F227L/V106A mutant to EC50 for wild-type HIV-1 3B; type: functional; how it was run: as §2
[18] = Selectivity index, ratio of CC50 for human MT4 cells to EC50 for HIV1 harboring reverse transcriptase L100I mutant; type: toxicity; conditions: read-out: Ratio CC50/EC50; how it was run: as §1
[19] = Selectivity index, ratio of CC50 for human MT4 cells to EC50 for HIV1 harboring reverse transcriptase K103N mutant; type: toxicity; conditions: read-out: Ratio CC50/EC50; how it was run: as §1
[20] = Selectivity index, ratio of CC50 for human MT4 cells to EC50 for HIV1 harboring reverse transcriptase E138K mutant; type: toxicity; conditions: read-out: Ratio CC50/EC50; how it was run: as §1
[21] = Selectivity index, ratio of CC50 for human MT4 cells to EC50 for HIV1 harboring reverse transcriptase Y181C mutant; type: toxicity; conditions: read-out: Ratio CC50/EC50; how it was run: as §1
[22] = Selectivity index, ratio of CC50 for human MT4 cells to EC50 for HIV1 harboring reverse transcriptase Y188L mutant; type: toxicity; conditions: read-out: Ratio CC50/EC50; how it was run: as §1
[23] = Selectivity index, ratio of CC50 for human MT4 cells to EC50 for HIV1 harboring reverse transcriptase F227L/V106A mutant; type: toxicity; conditions: read-out: Ratio CC50/EC50; how it was run: as §1

Row | Compound | EC50 [1] | EC50 [2] | CC50 [3] | EC50 [6] | EC50 [7] | EC50 [10] | EC50 [11] | further results
1 | Cc1cc(C)c(Oc2cc(Nc3ccc(C#N)cc3)ncc2C(=O)NCc2cn(CC(N)=O)nn2)c(C)c1 | 172 nM | 5330 nM | 24000 nM | 3520 nM | 1030 nM | 4460 nM | 1800 nM | selectivity ratio [4]: 139; selectivity ratio [5]: 5; EC50 [8]: 150 nM; EC50 [9]: 830 nM; Ratio EC50 [12]: 20.5; Ratio EC50 [13]: 6; Ratio EC50 [14]: 0.9; Ratio EC50 [15]: 4.8; Ratio EC50 [16]: 25.9; Ratio EC50 [17]: 10.5; selectivity ratio [18]: 7; selectivity ratio [19]: 23; selectivity ratio [20]: 159; selectivity ratio [21]: 29; selectivity ratio [22]: 5; selectivity ratio [23]: 13
2 | Cc1cc(C)c(Oc2cc(Nc3ccc(C#N)cc3)ncc2C(=O)NCc2cn(Cc3ccccc3F)nn2)c(C)c1 | 95 nM | > 222000 nM | > 222000 nM |  |  |  |  | 
3 | Cc1cc(C)c(Oc2cc(Nc3ccc(C#N)cc3)ncc2C(=O)NCc2cn(Cc3ccccc3Cl)nn2)c(C)c1 | 104 nM | > 188000 nM | ≥ 188000 nM |  |  |  |  | 
4 | Cc1cc(C)c(Oc2cc(Nc3ccc(C#N)cc3)ncc2C(=O)NCc2cn(Cc3cccc(F)c3)nn2)c(C)c1 | 79 nM | > 205000 nM | ≥ 205000 nM |  |  |  |  | 
5 | Cc1cc(C)c(Oc2cc(Nc3ccc(C#N)cc3)ncc2C(=O)NCc2cn(Cc3cccc([N+](=O)[O-])c3)nn2)c(C)c1 | 37 nM | > 156000 nM | ≥ 156000 nM |  |  |  |  | 
6 | CCOC(=O)Cn1cc(CNC(=O)c2cnc(Nc3ccc(C#N)cc3)cc2Oc2c(C)cc(C)cc2C)nn1 | 653 nM | > 9530 nM | 9530 nM |  |  |  |  | selectivity ratio [4]: 15; selectivity ratio [5]: < 1
7 | Cc1cc(C)c(Oc2cc(Nc3ccc(C#N)cc3)ncc2C(=O)NCc2cn(Cc3ccc(Cl)cc3)nn2)c(C)c1 | 194 nM | > 120000 nM | ≥ 120000 nM |  |  |  |  | 
8 | Cc1cc(C)c(Oc2cc(Nc3ccc(C#N)cc3)ncc2C(=O)NCc2cn(Cc3ccc(F)cc3)nn2)c(C)c1 | 74 nM | > 153000 nM | ≥ 153000 nM |  |  |  |  | 
9 | CC(=O)Cn1cc(CNC(=O)c2cnc(Nc3ccc(C#N)cc3)cc2Oc2c(C)cc(C)cc2C)nn1 | 29 nM | 2210 nM | 19400 nM | 1000 nM | 260 nM | 3200 nM | 590 nM | selectivity ratio [4]: 670; selectivity ratio [5]: 9; EC50 [8]: 26 nM; EC50 [9]: 160 nM; Ratio EC50 [12]: 34.5; Ratio EC50 [13]: 9; Ratio EC50 [14]: 0.9; Ratio EC50 [15]: 5.5; Ratio EC50 [16]: 110.3; Ratio EC50 [17]: 20.3; selectivity ratio [18]: 19; selectivity ratio [19]: 73; selectivity ratio [20]: 756; selectivity ratio [21]: 123; selectivity ratio [22]: 6; selectivity ratio [23]: 33
10 | CC(C)Nc1cccnc1N1CCN(C(=O)c2cc3cc(NS(C)(=O)=O)ccc3[nH]2)CC1 [DELAVIRDINE] | 38 nM |  |  | 2540 nM | 3000 nM | 840 nM | 2270 nM | EC50 [8]: 51 nM; EC50 [9]: 2460 nM; Ratio EC50 [12]: 66.8; Ratio EC50 [13]: 78.9; Ratio EC50 [14]: 1.3; Ratio EC50 [15]: 64.7; Ratio EC50 [16]: 22.1; Ratio EC50 [17]: 59.7
11 | Cc1cc(C#N)cc(C)c1Oc1nc(Nc2ccc(C#N)cc2)nc(N)c1Br [ETRAVIRINE] |  |  |  |  |  | 11 nM | 5 nM | 
12 | Cc1cn([C@H]2C[C@H](N=[N+]=[N-])[C@@H](CO)O2)c(=O)[nH]c1=O [ZIDOVUDINE] |  | 11 nM | > 7480 nM | 5 nM | 8 nM |  |  | 
